ChEMBL document CHEMBL6115053, “Optimization and Characterization of N-Acetamide Indoles as Antimalarials That Target PfATP4” (J Med Chem, 2025)
Converted amounts (≈) assume the structure as drawn. The source made the active and inactive calls. The rule behind the calls is not given here.

Columns and labels:
Plasmodium falciparum [1] = assay: Antiplasmodial activity against asexual Plasmodium falciparum 3D7 infected in human […] cells assessed as reduction in parasite growth measured for 72 hrs by LDH assay; assay type: functional, organism-based; settings: 3D7, 72 h
HepG2 = assay: Cytotoxicity against human HepG2 cells assessed as inhibition of cell growth incubated for 48 hrs by celltiterglo assay; assay type: toxicity, cell-based; settings: hepg2, 48 h
[2] = Aqueous solubility in PBS buffer at pH 7.4; assay type: physicochemical
[3] = Metabolic stability in human liver microsome assessed as intrinsic clearance; assay type: ADME; settings: microsomes
[4] = Metabolic stability in mouse liver microsome assessed as intrinsic clearance; assay type: ADME; settings: microsomes
[5] = Metabolic stability in rat hepatocyte […] assessed as intrinsic clearance measured per 10^6 cells; assay type: ADME, cell-based; settings: hepatocytes
[6] = Lipophilicity, logD of compound at pH 7.4 by shake-flask method; assay type: physicochemical; settings: buffer
[7] = Permeability across basolateral to apical side in human Caco-2 cells; assay type: ADME, cell-based
[8] = Permeability across apical to basolateral side in human Caco-2 cells; assay type: ADME, cell-based
Plasmodium falciparum [9] = assay: Antimalarial activity against Plasmodium falciparum NF54 infected assessed as inhibition of male gamete formation incubated for 48 hrs by automated bright field microscopic analysis; assay type: functional, organism-based; settings: NF54, 48 h
Plasmodium falciparum [10] = assay: Antimalarial activity against Plasmodium falciparum NF54 infected assessed as inhibition of female gamete formation incubated for 48 hrs by automated bright field microscopic analysis; assay type: functional, organism-based; settings: NF54, 48 h
Plasmodium falciparum [11] = assay: Antiplasmodial activity against Plasmodium flaciparum NF54 stage V gametocytes infected in Anopheles stephensi with parasite infected blood meal assessed as reduction in oocyst count at 100 nM measured 7 days post blood infection by light microscopic analysis relative to control; assay type: functional; design: scale not given: the % may be the effect or the level left; settings: time 7 day
How it was run: (§1)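 Stage V gametocytes of P. falciparum NF54 were treated with compound and fed to Anopheles stephensi in a standard membrane feeding assay. Midguts were dissected 7 days after the blood meal and oocysts counted. Results were given as average oocyst intensity ± SEM, with a t test against vehicle.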

Plasmodium falciparum [12] = assay: Antiplasmodial activity against Plasmodium flaciparum NF54 stage V gametocytes infected in Anopheles stephensi with parasite infected blood meal assessed as reduction in oocyst count at 500 nM measured 7 days post blood infection by light microscopic analysis relative to control; assay type: functional; design: scale not given: the % may be the effect or the level left; settings: time 7 day; how it was run: as §1
Plasmodium berghei [13] = assay: Antimalarial activity against Plasmodium berghei ANKA infected in female BALB/c mouse assessed as parasitemia at 50 mg/kg, po measured for 2 to 72 hrs post infection by Giemsa staining based light microscopy; assay type: functional; settings: time 2-72 hrs
Plasmodium berghei [14] = assay: Antimalarial activity against Plasmodium berghei ANKA infected in female BALB/c mouse assessed as reduction in parasitemia at 50 mg/kg, po measured for 2 to 72 hrs post infection by Giemsa staining based light microscopy; assay type: functional; design: scale not given: the % may be the effect or the level left; settings: time 2-72 hrs
[15] = Tmax in CD-1 mouse at 20 mg/kg, po; assay type: ADME, organism-based; settings: in vivo
[16] = Cmax in CD-1 mouse at 20 mg/kg, po; assay type: ADME, organism-based; settings: in vivo
[17] = AUC (0 to last) in CD-1 mouse at 20 mg/kg, po; assay type: ADME, organism-based; settings: in vivo
[18] = Half life in CD-1 mouse at 20 mg/kg, po; assay type: ADME, organism-based; settings: in vivo
[19] = Clearance in CD-1 mouse at 20 mg/kg, po; assay type: ADME, organism-based; settings: in vivo
Plasmodium falciparum [20] = assay: Antiplasmodial activity against Plasmodium falciparum 3D7 infected in human […] cells incubated for 72 hrs; assay type: functional, organism-based; settings: 3D7, 72 h
Plasmodium falciparum [21] = assay: Antiplasmodial activity against W454-resistant population 1 Plasmodium falciparum 3D7 harboring Plasmodium falciparum ATP4 L928F mutant by LDH assay; assay type: functional, organism-based
Plasmodium falciparum [22] = assay: Antiplasmodial activity against W454-resistant population 2 Plasmodium falciparum 3D7 harboring Plasmodium falciparum ATP4 L928F mutant by LDH assay; assay type: functional, organism-based
Plasmodium falciparum [23] = assay: Antiplasmodial activity against W454-resistant population 3 Plasmodium falciparum 3D7 harboring Plasmodium falciparum ATP4 L928F mutant by LDH assay; assay type: functional, organism-based
Plasmodium falciparum [24] = assay: Antiplasmodial activity against multidrug-resistant Plasmodium falciparum Dd2 harboring plasmodium falciparum ATP4 I398F/P990R/D1247Y mutant by SYBR green staining based analysis; assay type: functional, organism-based
Plasmodium falciparum [25] = assay: Antiplasmodial activity against multidrug-resistant Plasmodium falciparum Dd2 harboring plasmodium falciparum ATP4 G358S mutant by SYBR green staining based analysis; assay type: functional, organism-based
Plasmodium falciparum [26] = assay: Antiplasmodial activity against N-(2,6-difluorophenyl)-2-(6-(5-methyl-1,3,4-oxadiazol-2-yl)-1H-indol-1-yl)acetamide-resistant Plasmodium falciparum Dd2 harboring plasmodium falciparum ATP4 F156L mutant by SYBR green staining based analysis; assay type: functional, organism-based
Plasmodium falciparum [27] = assay: Antiplasmodial activity against N-(2,6-difluorophenyl)-2-(6-(5-methyl-1,3,4-oxadiazol-2-yl)-1H-indol-1-yl)acetamide-resistant Plasmodium falciparum Dd2 harboring plasmodium falciparum ATP4 D425E mutant by SYBR green staining based analysis; assay type: functional, organism-based
Plasmodium falciparum [28] = assay: Antiplasmodial activity against N-(2,6-difluorophenyl)-2-(6-(5-methyl-1,3,4-oxadiazol-2-yl)-1H-indol-1-yl)acetamide-resistant Plasmodium falciparum Dd2 harbouring ATP4 genome with 2.8 fold CNV by SYBR green staining based analysis; assay type: functional, organism-based
Plasmodium falciparum [29] = assay: Antiplasmodial activity against Plasmodium falciparum 3D7 infected in RBC assessed as reduction in nucleotide level at 20 nM incubated for 5 hrs by LC-MS analysis; assay type: functional, organism-based
Plasmodium falciparum [30] = assay: Antiplasmodial activity against Plasmodium falciparum 3D7 infected in RBC assessed as reduction in pyrimidine-deoxyribonucleotides level at 20 nM incubated for 5 hrs by LC-MS analysis; assay type: functional, organism-based
Plasmodium falciparum [31] = assay: Antiplasmodial activity against Plasmodium falciparum 3D7 infected in RBC assessed as reduction in deoxythymidine triphosphate level at 20 nM incubated for 5 hrs by LC-MS analysis; assay type: functional, organism-based
Plasmodium falciparum [32] = assay: Antiplasmodial activity against Plasmodium falciparum 3D7 infected in RBC assessed as reduction in deoxythymidine diphosphate level at 20 nM incubated for 5 hrs by LC-MS analysis; assay type: functional, organism-based
Plasmodium falciparum [33] = assay: Antiplasmodial activity against Plasmodium falciparum 3D7 infected in RBC assessed as reduction in deoxycytidine monophosphate level at 20 nM incubated for 5 hrs by LC-MS analysis; assay type: functional, organism-based
Plasmodium falciparum [34] = assay: Antiplasmodial activity against Plasmodium falciparum 3D7 infected in RBC assessed as reduction in extracellular parasite growth at 6.7 nM measured for 8 hrs by Giemsa-staining based microscopic analysis; assay type: functional; design: scale not given: the % may be the effect or the level left
How it was run: (§2)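 Giemsa-stained thin smears were read at 8 h and the percentages of extracellular and intracellular parasites counted, compared with untreated parasites at 0 h.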

Plasmodium falciparum [35] = assay: Antiplasmodial activity against Plasmodium falciparum Dd2-B2; assay type: functional, organism-based
Plasmodium falciparum [36] = assay: Antiplasmodial activity against Plasmodium falciparum Dd2-B2 assessed as parasite clearance at 3 times IC90 incubated for 5 days; assay type: functional, organism-based; settings: time 5.0 day
Plasmodium falciparum [37] = assay: Antiplasmodial activity against Plasmodium falciparum Dd2-B2 assessed as parasite clearance at 3 times IC90 incubated for 42 days by flow cytometry analysis; assay type: functional, organism-based; settings: time 42.0 day
Plasmodium falciparum [38] = assay: Antiplasmodial activity against Plasmodium falciparum Dd2-B2 assessed as reduction in recrudescence measured for 42 days by flow cytometry; assay type: functional, organism-based; settings: time 42.0 day
Plasmodium falciparum [39] = assay: Antiplasmodial activity against asexual blood stage Plasmodium falciparum Dd2-B2 assessed as parasite recrudescence by measuring minimum inoculum of resistance measured for 40 days by flow cytometry; assay type: functional; settings: time 40 day
Plasmodium falciparum [40] = assay: Antiplasmodial activity against Plasmodium falciparum 3D7 harboring Plasmodium falciparum ATP4 […] mutant by SYBR green staining based flow cytometry analysis; assay type: functional, organism-based
Plasmodium falciparum [41] = assay: Antiplasmodial activity against Plasmodium falciparum 3D7 infected in RBC assessed as reduction in parasite growth measured for 8 hrs by Giemsa-staining based microscopic analysis; assay type: functional, organism-based; how it was run: as §2
Plasmodium falciparum [42] = assay: Antiplasmodial activity against Plasmodium falciparum 3D7 infected in RBC assessed as reduction in extracellular parasite growth at 0.03 uM measured for 8 hrs by Giemsa-staining based microscopic analysis; assay type: functional; design: scale not given: the % may be the effect or the level left; how it was run: as §2

## COc1cc(NC(=O)Cn2cc(Cl)c3cc(F)c(-c4cnn(C)c4)cc32)cc(OC)c1OC
Plasmodium falciparum [1]
  EC50: 13 nM
HepG2
  CC50: > 40000 nM
[2]
  solubility kinetic: < 2.5 µM
[3]
  intrinsic clearance (CLint): < 3.5 µL/min/mg
[4]
  intrinsic clearance (CLint): 6.8 µL/min/mg
[5]
  intrinsic clearance (CLint): 2.6 uL/min/10^6 cells
[6]
  logD: 4.8
[7]
  permeability: 1.5 10^-6 cm/s
[8]
  permeability: 0.8 10^-6 cm/s
Plasmodium falciparum [9]
  EC50: 210 nM
Plasmodium falciparum [10]
  EC50: 250 nM
Plasmodium falciparum [11]
  Activity: 59%
Plasmodium falciparum [12]
  Activity: 83%
Plasmodium berghei [13]
  Activity: 15.3%
Plasmodium berghei [14]
  Activity: 55%
[15]
  Tmax: 5.33 h
[16]
  Cmax: 700 ng/mL
[17]
  AUC(0-t): 8190 ng·h/mL
[18]
  half-life: 2.16 h
[19]
  CL/F: 42 mL/min/kg

## C[C@H]1Cc2c([nH]c3cc(Cl)c(F)cc23)[C@@]2(N1)C(=O)Nc1ccc(Cl)cc12 [CIPARGAMIN]
Plasmodium falciparum [20]
  EC50: 1 nM
Plasmodium falciparum [21]
  EC50: < 2 nM
Plasmodium falciparum [22]
  EC50: < 2 nM
Plasmodium falciparum [23]
  EC50: 2 nM
Plasmodium falciparum [24]
  EC50: 4 nM
Plasmodium falciparum [25]
  EC50: > 100 nM
Plasmodium falciparum [26]
  EC50: 3 nM
Plasmodium falciparum [27]
  EC50: 2 nM
Plasmodium falciparum [28]
  EC50: 4 nM
Plasmodium falciparum [29]
  Activity: inactive
Plasmodium falciparum [30]
  Activity: inactive
Plasmodium falciparum [31]
  Activity: inactive
Plasmodium falciparum [32]
  Activity: inactive
Plasmodium falciparum [33]
  Activity: inactive
Plasmodium falciparum [34]
  Activity: ~24%

## COc1cc(NC(=O)Cn2ccc3cc(F)c(-c4cnn(C)c4)cc32)cc(OC)c1OC
Plasmodium falciparum [1]
  EC50: 7 nM
HepG2
  CC50: > 40000 nM
[2]
  solubility kinetic: 2.7 µM (≈ 1.18 µg/mL)
[3]
  intrinsic clearance (CLint): 69 µL/min/mg
[4]
  intrinsic clearance (CLint): 90 µL/min/mg
[5]
  intrinsic clearance (CLint): 1.9 uL/min/10^6 cells
[6]
  logD: 3.2
Plasmodium falciparum [20]
  EC50: 4 nM
Plasmodium falciparum [21]
  EC50: 47 nM
Plasmodium falciparum [22]
  EC50: 44 nM
Plasmodium falciparum [23]
  EC50: 44 nM
Plasmodium falciparum [35]
  IC50: 17.3 nM
Plasmodium falciparum [36]
  Activity: Active
Plasmodium falciparum [37]
  Activity: Active
Plasmodium falciparum [38]
  Activity: Active
Plasmodium falciparum [39]
  log10MIR: 8.7
Plasmodium falciparum [40]
  Activity: Active
Plasmodium falciparum [24]
  EC50: 10 nM
Plasmodium falciparum [25]
  EC50: 42 nM
Plasmodium falciparum [26]
  EC50: 40 nM
Plasmodium falciparum [27]
  EC50: 19 nM
Plasmodium falciparum [28]
  EC50: 23 nM
Plasmodium falciparum [41]
  Activity: Active
Plasmodium falciparum [42]
  Activity: ~24%
Plasmodium falciparum [9]
  EC50: 190 nM
Plasmodium falciparum [10]
  EC50: 180 nM
